Test results from ChEMBL document CHEMBL5034016 (J Med Chem, 2021).

How the values were obtained:
[1] = system: Enterovirus; experiment: Antiviral activity against Enterovirus A71 harbouring VP1 S184T/P246S double mutant infected in human RD cells assessed as reduction in virus induced cytopathic effect incubated for 3 days by MTS/PMS assay; assay type: functional, organism-based
[2] = system: Enterovirus; experiment: Antiviral activity against Enterovirus A71 harbouring VP1 S184T mutant infected in human RD cells assessed as reduction in virus induced cytopathic effect incubated for 3 days by MTS/PMS assay; assay type: functional, organism-based
[3] = Cytotoxicity against human RD cells assessed as reduction in cell viability measured after 3 days by MTS/PMS assay; assay type: cell-based; details: time 3 day
In short: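 Uninfected RD cells were treated with serial compound dilutions in the same 3-day setup as the antiviral assay. […] Multiple dose–response curves (>2) from >1 independent experiments.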

[4] = system: Enterovirus; experiment: Antiviral activity against Enterovirus A71 harbouring VP1 P246S mutant infected in human RD cells assessed as reduction in virus induced cytopathic effect incubated for 3 days by MTS/PMS assay; assay type: functional, organism-based
[5] = system: Enterovirus A71; experiment: Antiviral activity against Enterovirus A71 BrCr infected in human RD cells assessed as reduction in virus-induced cytopathic effect incubated for 3 days by MTS/PMS assay; assay type: functional, organism-based; details: Enterovirus A, 72 h
[6] = Selectivity index, ratio of CC50 for human RD cells to EC50 for antiviral activity against Enterovirus A71 infected in human RD cells; assay type: toxicity, cell-based; details: read-out: Ratio CC50/EC50

Compound	selectivity ratio [6]	other results
O=C(CCC(CCC(=O)N[C@H](Cc1c[nH]c2ccccc12)C(=O)O)(CCC(=O)N[C@H](Cc1c[nH]c2ccccc12)C(=O)O)NC(=O)CCOCC(COCCC(=O)NC(CCC(=O)N[C@H](Cc1c[nH]c2ccccc12)C(=O)O)(CCC(=O)N[C@H](Cc1c[nH]c2ccccc12)C(=O)O)CCC(=O)N[C@H](Cc1c[nH]c2ccccc12)C(=O)O)(COCCC(=O)NC(CCC(=O)N[C@H](Cc1c[nH]c2ccccc12)C(=O)O)(CCC(=O)N[C@H](Cc1c[nH]c2ccccc12)C(=O)O)CCC(=O)N[C@H](Cc1c[nH]c2ccccc12)C(=O)O)COCCC(=O)NC(CCC(=O)N[C@H](Cc1c[nH]c2ccccc12)C(=O)O)(CCC(=O)N[C@H](Cc1c[nH]c2ccccc12)C(=O)O)CCC(=O)N[C@H](Cc1c[nH]c2ccccc12)C(=O)O)N[C@H](Cc1c[nH]c2ccccc12)C(=O)O		EC50 [1]: 8.9 µM; EC50 [2]: 2 µM; CC50 at 72 h [3]: 24.9 µM; EC50 [4]: 4.7 µM; EC50 [5]: 0.3 µM
O=C(CCC(CCC(=O)NC(Cc1c(-c2cc(C(=O)O)cc(C(=O)O)c2)[nH]c2ccccc12)C(=O)O)(CCC(=O)NC(Cc1c(-c2cc(C(=O)O)cc(C(=O)O)c2)[nH]c2ccccc12)C(=O)O)[N+](=O)[O-])NC(Cc1c(-c2cc(C(=O)O)cc(C(=O)O)c2)[nH]c2ccccc12)C(=O)O (stereo unspecified)	203	
O=C(CCOCC(COCCC(=O)NC(Cc1c(-c2ccc(C(=O)O)cc2)[nH]c2c(-c3ccc(C(=O)O)cc3)cccc12)C(=O)O)(COCCC(=O)NC(Cc1c(-c2ccc(C(=O)O)cc2)[nH]c2c(-c3ccc(C(=O)O)cc3)cccc12)C(=O)O)COCCC(=O)NC(Cc1c(-c2ccc(C(=O)O)cc2)[nH]c2c(-c3ccc(C(=O)O)cc3)cccc12)C(=O)O)NC(Cc1c(-c2ccc(C(=O)O)cc2)[nH]c2c(-c3ccc(C(=O)O)cc3)cccc12)C(=O)O (stereo unspecified)	667	
CCOC(=O)c1ccc(OCCC2CCN(c3ccc(C)nn3)CC2)cc1 [PIRODAVIR]	333	
O=C(CCOCC(COCCC(=O)NC(Cc1c[nH]c2c(-c3cc(C(=O)O)cc(C(=O)O)c3)cccc12)C(=O)O)(COCCC(=O)NC(Cc1c[nH]c2c(-c3cc(C(=O)O)cc(C(=O)O)c3)cccc12)C(=O)O)COCCC(=O)NC(Cc1c[nH]c2c(-c3cc(C(=O)O)cc(C(=O)O)c3)cccc12)C(=O)O)NC(Cc1c[nH]c2c(-c3cc(C(=O)O)cc(C(=O)O)c3)cccc12)C(=O)O (stereo unspecified)	157	
O=C(CCC(CCC(=O)NC(Cc1c[nH]c2c(-c3cccc(C(=O)O)c3)cccc12)C(=O)O)(CCC(=O)NC(Cc1c[nH]c2c(-c3cccc(C(=O)O)c3)cccc12)C(=O)O)[N+](=O)[O-])NC(Cc1c[nH]c2c(-c3cccc(C(=O)O)c3)cccc12)C(=O)O (stereo unspecified)	1	
O=C(CCC(CCC(=O)NC(Cc1c[nH]c2c(-c3cc(C(=O)O)cc(C(=O)O)c3)cccc12)C(=O)O)(CCC(=O)NC(Cc1c[nH]c2c(-c3cc(C(=O)O)cc(C(=O)O)c3)cccc12)C(=O)O)[N+](=O)[O-])NC(Cc1c[nH]c2c(-c3cc(C(=O)O)cc(C(=O)O)c3)cccc12)C(=O)O (stereo unspecified)	63	
